According to ChEMBL document CHEMBL3351416, “Design, synthesis and biological evaluation of novel pyrenyl derivatives as anticancer agents” (Eur J Med Chem, 2015):
The source made the active and inactive calls. No cut-off for these calls is given here.

Key:
[1] = system: HeLa; experiment: Induction of apoptosis in human HeLa cells assessed as membrane blebbing at 2 uM after 12 hrs by microscopy; format: functional, cell-based
Method in brief: (§1)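 HeLa cells were seeded at 1.5-2.0×10^5 cells/well and treated. Membrane blebbing and cell shrinkage were assessed by light microscopy after 8, 12 or 15 hrs.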

[2] = system: HeLa; experiment: Induction of apoptosis in human HeLa cells assessed as membrane blebbing at 2 uM after 8 hrs by microscopy; format: functional, cell-based; details: in the assay text read “12 hrs” for “8 hrs”; method in brief: as §1
[3] = system: Hepa1-6; experiment: Cytotoxicity against mouse Hepa1-6 cells assessed as reduction in cell viability at <5 uM after 48 hrs by sulforhodamine B colorimetric assay; format: functional, cell-based
Method in brief: (§2)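 Primary mouse hepatocytes and Hepa1-6 cells were exposed to graded doses for 48 hrs. Viability was normalized to DMSO-treated cells. Hepa1-6 cells were grown in DMEM with 10% FBS at 37°C under 5% CO₂. 10-μM doxorubicin served as the cytotoxicity positive control.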

[4] = Drug localization in cytoplasmic membrane of human HepG2 cells at 30 uM for 3 hrs by BODIPY TR-labelling based confocal microsocopy; format: ADME, cell membranes; details: hepg2, 3 h
Method in brief: (§3)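 Cells (200,000/well) were seeded on coverslips and incubated overnight at 37°C, then treated for 4 hrs (50 μM) or 3 hrs. They were rinsed with PBS/BSA and stained with 5 µM BODIPY TR-labeled sphingolipids for 30 min at 4°C. Cells were fixed in 4% paraformaldehyde, permeabilized with 0.2% Triton X-100, and examined by confocal microscopy using 1 µm Z-stacks.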

[5] = system: Hepa1-6; experiment: Cytotoxicity against mouse Hepa1-6 cells assessed as reduction in cell viability at 50 uM after 48 hrs by sulforhodamine B colorimetric assay; format: functional, cell-based; method in brief: as §2
[6] = system: MCF7; experiment: Cytotoxicity against human MCF7 cells assessed as reduction in cell viability after 48 hrs by sulforhodamine B colorimetric assay; format: functional, cell-based; details: MCF7, 48 h
Method in brief: (§4)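 Cell lines were kept at 37°C under 5% CO₂. HepG2, Hepa1-6, HeLa and MCF-7 were grown in DMEM with 10% FBS. Caco-2 was grown in DMEM with 20% FBS. HT-29 was grown in McCoy's medium with 10% FBS. The viability assay used 10-μM doxorubicin as positive control. Values marked * came from a single dose curve.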

[7] = system: HeLa; experiment: Induction of apoptosis in human HeLa cells assessed as PARP cleavage at <10 uM after 12 hrs by Western blotting; format: functional, cell-based
Method in brief: (§5)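 HeLa cells were treated for 12 hrs and lysed in 0.5% SDS buffer (50 mM Tris pH 8.0, 1 mM DTT, phosphatase and protease inhibitors). Lysates were western blotted with anti-PARP for full-length and cleaved PARP. 1 μM staurosporine served as positive control.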

[8] = system: HeLa; experiment: Induction of apoptosis in human HeLa cells assessed as membrane blebbing at 2 uM after 15 hrs by microscopy; format: functional, cell-based; details: in the assay text read “12 hrs” for “15 hrs”; method in brief: as §1
[9] = system: HeLa; experiment: Induction of apoptosis in human HeLa cells assessed as PARP cleavage at 10 uM after 12 hrs by Western blotting; format: functional, cell-based; method in brief: as §5
[10] = Cytotoxicity against human SKOV3-MDR1-M6/6 cells assessed as reduction in cell viability after 48 hrs by sulforhodamine B colorimetric assay; format: functional, cell-based; details: SKOV3-MDR1-M6/6, 48 h
Method in brief: (§6)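 SKOV3 cells and the retrovirally transduced subclone SKOV3-MDR1-M6/6, which overexpresses P-glycoprotein, were grown in BME with 10% FBS at 37°C under 5% CO₂. Cells were exposed to 0-25 μM for 48 hrs. Viability was read by SRB assay and a dose curve was plotted for each cell line. Paclitaxel served as the reference drug.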

[11] = system: HeLa; experiment: Cytotoxicity against human HeLa cells assessed as reduction in cell viability after 48 hrs by sulforhodamine B colorimetric assay; format: functional, cell-based; method in brief: as §4
[12] = Cytotoxicity against mouse Hepa1-6 cells assessed as reduction in cell viability after 48 hrs by sulforhodamine B colorimetric assay; format: functional, cell-based; details: Hepa1-6, 48 h; method in brief: as §4
[13] = Drug localization in cytoplasmic membrane of human HepG2 cells at 30 uM for 3 hrs by epifluorescent microscopy; format: ADME, cell membranes; details: hepg2, 3 h
[14] = Drug localization in […] rich regions of cytoplasmic membrane of human HepG2 cells at 3 uM for 2 hrs by BODIPY TR-labeled sphingolipids detection based Western blotting; format: ADME, cell-based; details: hepg2, 2 h
Method in brief: (§7)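 HepG2 cells (1x10^6/plate) were treated for 4 hrs at 5 μM or for 2 hrs at 3 μM, then stained with 5 μM BODIPY TR sphingolipids for 30 min at 4°C. Cells were lysed in PBS with 0.5% Brij-96, and lysates were normalized by BCA. Lysates were separated on a step OptiPrep gradient (2.5–30%) at 125,000 g for 12 hrs. Fractions were analysed for compound fluorescence and blotted for Thy-1, Lyn and GAPDH.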

[15] = Cytotoxicity against human SKOV3 cells assessed as reduction in cell viability after 48 hrs by sulforhodamine B colorimetric assay; format: functional, cell-based; details: SK-OV-3, 48 h; method in brief: as §6
[16] = system: HepG2; experiment: Cytotoxicity against human HepG2 cells assessed as reduction in cell viability after 48 hrs by sulforhodamine B colorimetric assay; format: functional, cell-based; details: HepG2, 48 h; method in brief: as §4
[17] = system: HT-29; experiment: Cytotoxicity against human HT-29 cells assessed as reduction in cell viability after 48 hrs by sulforhodamine B colorimetric assay; format: functional, cell-based; details: HT-29, 48 h; method in brief: as §4
[18] = system: Hepatocyte; experiment: Cytotoxicity against hepatocytes (unknown origin) assessed as reduction in cell viability at <5 uM after 48 hrs by sulforhodamine B colorimetric assay; format: cell-based; method in brief: as §2
[19] = system: Hepatocyte; experiment: Cytotoxicity against hepatocytes (unknown origin) assessed as reduction in cell viability at 50 uM after 48 hrs by sulforhodamine B colorimetric assay; format: cell-based; method in brief: as §2
[20] = Cytotoxicity against human Caco2 cells assessed as reduction in cell viability after 48 hrs by sulforhodamine B colorimetric assay; format: functional, cell-based; details: Caco-2, 48 h; method in brief: as §4
[21] = system: HepG2; experiment: Drug localization human HepG2 cells at 50 uM for 4 hrs by epifluorescent microscopy; format: ADME, cell-based; details: hepg2, 4 h
[22] = Drug localization in […] rich regions of cytoplasmic membrane of human HepG2 cells at 5 uM for 4 hrs by BODIPY TR-labeled sphingolipids detection based Western blotting; format: ADME, cell-based; details: hepg2, 4 h; method in brief: as §7
[23] = Drug localization in cytoplasmic membrane of human HepG2 cells at 50 uM for 4 hrs by BODIPY TR-labelling based confocal microsocopy; format: ADME, cell membranes; details: hepg2, 4 h; method in brief: as §3
[24] = Cytotoxicity against human SKOV3-MDR1-M6/6 cells assessed as reduction in cell viability at 25 uM after 48 hrs by sulforhodamine B colorimetric assay; format: functional; method in brief: as §6

Row | Structure (SMILES) | IC50 [6] | IC50 [11] | IC50 [12] | IC50 [15] | IC50 [16] | IC50 [17] | IC50 [20] | also measured
1 | c1cc2ccc3cccc4c(NCCCCN5CCCCC5)cc(c1)c2c34 | 1.1 µM | 2.6 µM | 2.5 µM | 5 µM | 1.4 µM | 2.98 µM | – | Activity [1]: Active; Activity [2]: Active; Activity [3]: Active; Drug uptake [4]: Active; Activity [5]: Active; Activity [7]: inactive; Activity [8]: Active; Activity [9]: Active; IC50 [10]: 6.4 µM; Drug uptake [13]: Active; Drug uptake [14]: Active; Activity [18]: Non-toxic; Activity [19]: Toxic
2 | O=C(CCC(=O)N1CCCCC1)Nc1cc2cccc3ccc4cccc1c4c32 | – | > 30 µM | > 30 µM | – | > 30 µM | – | – | –
3 | CN1CCN(CCCCNc2cc3cccc4ccc5cccc2c5c43)CC1 | 2.6 µM | 4.1 µM | 1.1 µM | 5.5 µM | 2.4 µM | 4.8 µM | 7.23 µM | Activity [1]: Active; Activity [2]: Active; Activity [3]: Active; Drug uptake [4]: Active; Activity [5]: Active; Activity [7]: inactive; Activity [8]: Active; Activity [9]: Active; IC50 [10]: 6.2 µM; Drug uptake [13]: Active; Drug uptake [14]: Active; Activity [18]: Non-toxic; Activity [19]: Toxic
4 | CN1CCN(C(=O)CCC(=O)Nc2cc3cccc4ccc5cccc2c5c43)CC1 | 14.1 µM | 16.8 µM | 14.8 µM | – | 16.9 µM | 19.3 µM | – | –
5 | c1cc2ccc3cccc4c(NCCCCCN5CCCCC5)cc(c1)c2c34 | 14.1 µM | 18.2 µM | 18.3 µM | – | 18.8 µM | 19.8 µM | – | –
6 | CC(C)COC(=O)Nc1cc2cccc3ccc4cccc1c4c32 | – | 16.2 µM | 5.9 µM | – | 30.4 µM | 20.7 µM | 36.3 µM | –
7 | CC(C)COCNc1cc2cccc3ccc4cccc1c4c32 | – | 9.8 µM | 9.9 µM | – | 39.6 µM | 14 µM | > 50 µM | Drug uptake [21]: Active; Drug uptake [22]: Active; Drug uptake [23]: Active
8 | O=C(CCCC(=O)N1CCCCC1)Nc1cc2cccc3ccc4cccc1c4c32 | > 30 µM | > 30 µM | > 30 µM | – | – | > 30 µM | – | –
9 | CC(=O)O[C@H]1C(=O)[C@@]2(C)[C@H]([C@H](OC(=O)c3ccccc3)[C@]3(O)C[C@H](OC(=O)[C@H](O)[C@@H](NC(=O)c4ccccc4)c4ccccc4)C(C)=C1C3(C)C)[C@]1(OC(C)=O)CO[C@@H]1C[C@@H]2O [PACLITAXEL] | – | – | – | < 0.001 µM | – | – | – | Activity [24]: 40%
